An excerpt weighted towards active compounds, which were near 4.9% of everything screened.
NF-kB neuron act: activators of NF-kB expression in neurons, primary screen, cell-based, HTS | AID 1239, 2008 | human neuronal cells, NF-kB reporter expression; active compounds read high | actives 1.6% (n = 190,000) | fold change at 12.5 µM; in the data active = fold change above about 3.3
APP 5'UTR act: activators of APP 5'UTR luciferase reporter, primary screen, SH-SY5Y cells; AID 1276, 2008; SH-SY5Y APP 5'UTR luciferase reporter, luminescence; zero percent = DMSO vehicle wells; actives 1% (n = 190,000); activation, % at 2 µM;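 active = activation above a set limit, based on mean plus 3 SD of controls, cut at about 140% in these data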
STAT3 blocker: IL-6 driven STAT3 reporter inhibitors, primary screen, U3A cells, luciferase, luminescence, MLSCN library | IL-6 STAT3-luciferase reporter; host cell line lacks STAT1 | inhibition, % at 5.5 µM | actives 0.89% (n = 190,000) | AID 862, 2007;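 active = inhibition above the mean inhibition across all screened compounds plus 3 SD, cut at about 44% in these data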;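 note: 0% = DMSO only wells and 100% = 100 µM nifuroxazide control wells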
STAT1 inh: STAT1 signaling inhibitors, primary screen, cell-based, HTS, luciferase reporter; actives 0.35% (n = 200,000); NIH 3T3 STAT1-luciferase reporter, IFN-gamma, luminescence; inhibition, % at 5.5 µM; AID 920, 2007;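 active = inhibition above a set limit, the mean inhibition across all tested compounds plus 3 SD, cut at about 34% in these data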;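 note: 0% = IFN-gamma with DMSO and 100% = IFN-gamma with 300 µM nifuroxazide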
STAT3 act: IL-6 driven STAT3 reporter potentiators, primary screen, U3A cells, luciferase, luminescence, MLSCN library | IL-6 STAT3-luciferase reporter; 100% = signal with IL-6 EC80 alone | activation (% of control), % at 5.6 µM | actives 0.91% (n = 190,000) | AID 871, 2007;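 active = activation above the screen-wide mean of compound activation plus 3 SD, cut at about 130% in these data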;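 note: 0% = background luminescence of wells with medium and substrate only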
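Detection: reporter luminescence signal / Assay system: STAT1-lacking human U3A cells, STAT3 luciferase reporter / Incubation: compound pre-incubation 1 h before IL-6, then 6 h stimulation at 37 °C / Control set: IL-6-only high control / Read-out: % activation relative to IL-6 control / Probe or stimulus: Interleukin-6, 33 ng/mL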
STAT1 activator: STAT1 signaling activators, primary screen, cell-based, HTS, luciferase reporter | NIH 3T3 STAT1-luciferase reporter, IFN-gamma, luminescence; 100% = IFN-gamma alone, no compound | activation (% of control), % at 5.5 µM | actives 2.6% (n = 200,000);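 active = activation above the screen-wide mean activation plus 3 SD, cut at about 130% in these data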;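 note: raw ratio to IFN-gamma control signal so 100% means no change and 0% no light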
* hit, by the source's call; x = not tested or not shown.

SMILES | NF-kB neuron act | APP 5'UTR act | STAT3 blocker | STAT1 inh | STAT3 act | STAT1 activator
COc1cc(/C=N/NC(=O)c2cc(-c3c(C)nn(-c4ccccc4)c3C)n[nH]2)ccc1O | 0.73 | -6 | -150 | -123 | 236* | 209*
CC(C)CCn1cnc2c(cnn2-c2ccc(F)cc2)c1=O | 1.8 | 18 | 2 | -33 | 99 | 130*
O=c1c2c3c(sc2nc2n1CCCCC2)CCC3 | 1.6 | 8 | -12 | -6 | 116 | 105
COc1ccc(Nc2nc(-c3cccs3)nc3ccccc23)c(OC)c1 | 0.62 | 4 | 8 | -4 | 97 | 103
O=C(Nc1ccc2nc(-c3ccc(Br)o3)[nH]c2c1)c1ccco1 | 0.54 | x | 17 | -12 | 91 | 111
CCCc1ccc(-c2ccc(F)c(N)c2)nc1 | 4.2* | 140* | 97* | 37* | 24 | 67
Cn1c(SCc2nc3ccccc3s2)nnc1-c1cccs1 | 1 | 15 | -23 | -3 | 123 | 102
COc1ccccc1-c1cc(C(F)(F)F)nc(S(=O)(=O)CCCC(=O)Nc2cc(C)on2)n1 | 1.8 | 0 | 5 | 35* | 99 | 68
CCc1nnc(NC(=S)Nc2ccccc2)s1 | 3.3* | 49 | 16 | -36 | 89 | 132*
O=C(CN1C(=O)C2C3C=CC(C4CC34)C2C1=O)Nc1cnc2ccccc2c1 (configuration not stated) | 1.2 | -9 | -26 | -13 | 127 | 111
CCOc1ccccc1NC(=O)Nc1ccc(Br)cc1C | 1.3 | -18 | 22 | -5 | 85 | 102
Cc1ccccc1-c1nc2sc3c(c2c(=O)n1N)CCCC3 | 1.5 | 150* | -8 | -50 | 104 | 146*
O=C(COc1ccccc1[N+](=O)[O-])Nc1cccnc1 | 1.9 | -1 | 19 | -25 | 90 | 123
COc1ccc(C(=O)C2CCCN(Cc3cccc4c3OCO4)C2)cc1OC (configuration not stated) | 0.88 | -6 | -2 | 6 | 106 | 93
CN(C)C(=S)N=Nc1[nH]c2ccccc2c1O | 0.26 | -12 | -57 | -88 | 152* | 176*
COc1ccc2nc(-n3c(O)c(C4=c5ccccc5=NC4=O)[nH]c3=S)sc2c1 | 1 | 0 | 5 | -2 | 93 | 102
CC1(C)CC(=O)C2=C(C1)OC(N)=C([N+](=O)[O-])C2c1cccs1 (configuration not stated) | 1.3 | 8 | 0 | -5 | 102 | 105
c1ccc(OCCCn2nnc(-c3cccnc3)n2)cc1 | 1.1 | -8 | 6 | 5 | 98 | 95
COc1ccc(C2=Nn3c(nnc3-c3ccccc3)SC2)cc1OC | 0.88 | -4 | -44 | 2 | 134* | 98
CN(C)c1ccc(N/C=C/C(=O)c2ccc(F)cc2)cc1 | 4.6* | 67 | 36 | -10 | 73 | 120
Cc1ccc(-c2nc3ccsc3c(=O)[nH]2)cc1 | 2.4 | 198* | -15 | -30 | 115 | 127
CC(C)CC(=O)Nc1ccc(C(=O)Nc2cccc(O)c2)cc1 | 2 | 68 | 3 | -36 | 108 | 132*
O=[N+]([O-])c1cc(C(F)(F)F)ccc1N1CCN(S(=O)(=O)c2ccc3c(c2)CCCC3)CC1 | 0.69 | 17 | -1 | 2 | 103 | 98
Cc1ccc2c(CC(=O)N3CCc4ccccc43)coc2c1 | 2.7 | 119 | -4 | -42 | 113 | 138*
O=C(CCOc1ccccc1)Nc1ccc([N+](=O)[O-])cc1 | 1.3 | -1 | 8 | 1 | 97 | 100
SMILES | NF-kB neuron act | APP 5'UTR act | STAT3 blocker | STAT1 inh | STAT3 act | STAT1 activator
CN(C)CCOc1cc(Cl)cc(Cl)c1 | 4.2* | 15 | 9 | 3 | 96 | 96
CN(CC(=O)Nc1ccncc1)S(=O)(=O)c1ccc(Br)cc1 | 0.98 | -20 | 16 | 5 | 90 | 96
Cc1cccc2[nH]c(-c3ccc(NC(=O)c4ccco4)cc3)nc12 | 2.1 | 102 | 4 | -33 | 101 | 130*
Cc1ccc(S(=O)(=O)NCCC(=O)Nc2ccc(C)cc2C(=O)c2ccccc2)cc1 | 0.89 | -10 | 2 | -6 | 101 | 106
O=C(NC(=S)N1CCCc2ccccc21)c1ccc(Br)cc1 | 0.93 | 4 | -46 | 2 | 133* | 98
O=C(COc1ccccc1)Nc1ccncc1 | 1.4 | -10 | 6 | 9 | 98 | 90
CC(=O)Nc1ccc(NC(=O)COC(=O)c2ccccn2)cc1 | 1.2 | 14 | 3 | 2 | 106 | 98
O=C(O)/C=C/C(=O)Nc1ccccc1-c1ccccc1NC(=O)/C=C/C(=O)O | 0.98 | x | -4 | 1 | 104 | 99
COc1cc(C(=O)NCc2ccc(-c3nc4ccccc4s3)cc2)cc(OC)c1OC | 1.6 | 33 | -1 | -46 | 104 | 141*
O=c1c2ccccc2nnn1COc1ccc(F)cc1Cl | 2.3 | 25 | 9 | -50 | 95 | 144*
CCc1cc(C(=O)NNC(=S)Nc2ccccc2C)cs1 | 4.3* | 120 | 11 | -24 | 93 | 119
CCN1CCN(CC(=O)Nc2cc3c(cc2C(C)=O)OCO3)CC1 | 0.95 | -1 | 16 | 3 | 90 | 97
CCCCOC(=O)Nc1ccc(C)c(Cl)c1 | 2.9 | 114 | 16 | -47 | 90 | 143*
C/C(=N\NC(=O)c1ccccc1F)c1ccc2c(c1)Nc1ccccc1S2 | 1.4 | 44 | -1 | -35 | 97 | 132*
CN(CC(=O)Nc1nc2ccccc2s1)S(=O)(=O)c1ccc(Br)cc1 | 1.2 | x | -40 | -10 | 134* | 107
Cc1ccc(-c2cc(C(=O)N3CCCc4ccccc43)no2)cc1 | 2.6 | 41 | 10 | -42 | 97 | 137*
COC(=O)CNc1c(-c2ccccn2)nc2ccc(Br)cn12 | 1 | 96 | 4 | -54 | 96 | 150*
COc1ccc(NC(=O)c2c(NC(=O)CCC(=O)O)sc(-c3ccccc3)c2C)cc1 | 1.1 | -16 | 8 | -5 | 95 | 103
Cc1nn(-c2ccccc2)c(C)c1/C=N/NC(=O)CSc1nnc(SCc2cccc3ccccc23)s1 | 1.2 | 6 | -8 | 1 | 104 | 102
Cc1ccc(O)c(C(=O)CC(=O)c2cccc(F)c2)c1 | 1.5 | 84 | 4 | -32 | 102 | 130*
O=S(=O)(NCc1cn2ccsc2n1)c1ccc(Oc2ccccc2)cc1 | 0.77 | 9 | 62* | 23 | 52 | 79
Cc1ccc2occ(/C=C/C(=O)c3ccccc3O)c(=O)c2c1 | 2.3 | 10 | -3 | -1 | 108 | 101
CC1CCCN(CCCOc2ccccc2-c2ccccc2)C1 (configuration not stated) | 0.91 | -16 | 12 | 5 | 96 | 93
O=C(N/N=C/C(Br)=C/c1ccccc1)c1n[nH]c2c1CCC2 | 8* | x | -35 | -50 | 137* | 146*
